Test results reported in ChEMBL document CHEMBL3286200, “Design and green synthesis of 2-(diarylalkyl)aminobenzothiazole derivatives and their dual activities as angiotensin converting enzyme inhibitors and calcium channel blockers” (Eur J Med Chem, 2014).
The source made the active and inactive calls. The rule behind the calls is not given here.

Legend:
[1] = organism: Rattus norvegicus; assay: (§1) Inhibition of voltage-dependent calcium channel in Sprague-Dawley rat thoracic aorta assessed as inhibition of CaCl2-induced contraction by isometric force transducer; format: tissue-based
In short: (§2)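 Rat aortic rings held at 37 °C in 25 mL oxygenated KHB in an organ bath, under 1 g resting tension, equilibrated about 30 min. Isometric tension recorded by force transducer. Initial contraction with phenylephrine 1 mM, buffer changed every 15 min. After preincubation with test agent, a cumulative calcium concentration-response curve (10^-3 to 10^-1 M) was recorded.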

[2] = organism: Rattus norvegicus; assay: Inhibition of voltage-dependent calcium channel in Sprague-Dawley rat thoracic aorta assessed as inhibition of CaCl2-induced contraction at […] by isometric force transducer; format: tissue-based
In short: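 Isolated rat aortic rings hung on steel hooks in a water-jacketed organ bath of oxygenated KHB at 37 °C. Resting tension 1 g, equilibration about 30 min. Rings precontracted with […], with buffer changed every 15 min. Tissue preincubated with test agent, then cumulative calcium concentration–response curve (10^-3 to 10^-1 M) recorded as isometric tension.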

[3] = target: T1, Angiotensin-converting enzyme (Oryctolagus cuniculus, UniProt P12822); assay: Inhibition of rabbit lung ACE assessed as inhibition of hippuryl-histidyl-leucine substrate hydrolysis pretreated for 10 mins followed by addition of 5 mM HHL substrate for 30 mins measured as hippuric acid release
T1 sequence (P12822 whole entry): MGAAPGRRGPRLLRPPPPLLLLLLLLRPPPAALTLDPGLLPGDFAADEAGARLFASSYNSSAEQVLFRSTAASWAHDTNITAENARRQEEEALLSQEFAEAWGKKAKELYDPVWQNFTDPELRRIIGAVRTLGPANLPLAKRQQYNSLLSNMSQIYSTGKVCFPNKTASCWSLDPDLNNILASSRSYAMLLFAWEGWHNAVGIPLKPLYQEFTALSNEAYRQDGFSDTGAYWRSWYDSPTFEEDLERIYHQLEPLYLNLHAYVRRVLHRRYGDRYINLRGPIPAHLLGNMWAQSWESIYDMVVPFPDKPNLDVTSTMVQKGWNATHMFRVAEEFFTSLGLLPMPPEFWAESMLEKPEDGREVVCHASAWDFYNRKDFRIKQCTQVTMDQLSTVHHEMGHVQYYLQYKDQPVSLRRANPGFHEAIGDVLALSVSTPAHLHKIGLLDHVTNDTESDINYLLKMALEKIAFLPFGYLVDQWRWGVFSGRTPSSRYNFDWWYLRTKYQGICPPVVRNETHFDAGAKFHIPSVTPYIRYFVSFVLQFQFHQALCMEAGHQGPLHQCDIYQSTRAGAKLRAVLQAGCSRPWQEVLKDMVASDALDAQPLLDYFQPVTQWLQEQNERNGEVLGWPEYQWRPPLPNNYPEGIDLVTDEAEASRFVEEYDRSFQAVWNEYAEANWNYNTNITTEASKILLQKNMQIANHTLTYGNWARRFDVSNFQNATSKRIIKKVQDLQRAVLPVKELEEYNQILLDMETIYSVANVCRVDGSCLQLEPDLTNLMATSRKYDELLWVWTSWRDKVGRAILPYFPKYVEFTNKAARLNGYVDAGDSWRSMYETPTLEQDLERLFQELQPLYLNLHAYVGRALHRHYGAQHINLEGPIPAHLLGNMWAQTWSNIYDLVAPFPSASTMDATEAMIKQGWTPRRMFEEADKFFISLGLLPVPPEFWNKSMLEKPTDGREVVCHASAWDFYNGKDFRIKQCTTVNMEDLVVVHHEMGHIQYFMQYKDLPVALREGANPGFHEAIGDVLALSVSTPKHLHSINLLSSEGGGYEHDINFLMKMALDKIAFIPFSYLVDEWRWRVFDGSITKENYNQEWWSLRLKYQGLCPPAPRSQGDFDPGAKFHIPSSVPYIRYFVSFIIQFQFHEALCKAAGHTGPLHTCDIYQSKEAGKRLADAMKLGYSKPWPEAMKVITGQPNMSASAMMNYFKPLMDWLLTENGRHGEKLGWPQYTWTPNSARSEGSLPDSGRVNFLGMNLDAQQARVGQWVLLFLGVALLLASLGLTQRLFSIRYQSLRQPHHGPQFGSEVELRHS
In short: (§3)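 Reaction started with […] of 5 mM HHL; released hippuric acid read as yellow colour at 410 nm. Inhibition% = 100 − (T/C)×100; IC50 from percentage-inhibition versus concentration curves.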

[4] = target: T2, Angiotensin-converting enzyme (Oryctolagus cuniculus) (UniProt P12822); assay: Inhibition of rabbit lung ACE assessed as inhibition of hippuryl-histidyl-leucine substrate hydrolysis at 1 uM pretreated for 10 mins followed by addition of 5 mM HHL substrate for 30 mins measured as hippuric acid release; in short: as §3
T2 sequence (whole entry): T1 sequence (P12822 whole entry)

[5] = as §1; format: tissue-based; in short: as §2

| SMILES | inhibition [1] | other results |
| --- | --- | --- |
| Oc1ccc2ccccc2c1C(Nc1nc2c(Cl)cccc2s1)c1ccccc1 (stereo not given) | Dose-dependent effect | – |
| Oc1ccc2ccccc2c1C(Nc1nc2c(Cl)cccc2s1)c1ccc(Cl)c(Cl)c1 (stereo not given) | Dose-dependent effect | – |
| Cc1ccc(C(Nc2nc3ccccc3s2)c2c(O)ccc3ccccc23)cc1 (stereo not given) | Dose-dependent effect | – |
| Oc1ccc2ccccc2c1C(Nc1nc2c(Cl)cccc2s1)c1ccc2ccccc2c1 (stereo not given) | Dose-dependent effect | – |
| Oc1ccc2ccccc2c1C(Nc1nc2ccccc2s1)c1ccc(Cl)cc1Cl (stereo not given) | Dose-dependent effect | – |
| Oc1ccc2ccccc2c1C(Nc1nc2ccccc2s1)c1ccccc1 (stereo not given) | Dose-dependent effect | – |
| Oc1ccc2ccccc2c1C(Nc1nc2ccc(Cl)cc2s1)c1ccc(Br)cc1 (stereo not given) | Dose-dependent effect | – |
| Oc1ccc2ccccc2c1C(Nc1nc2c(Cl)cccc2s1)c1ccc(Br)cc1 (stereo not given) | Dose-dependent effect | – |
| Oc1ccc2ccccc2c1C(Nc1nc2ccccc2s1)c1ccccc1Cl (stereo not given) | Dose-dependent effect | – |
| Oc1ccc2ccccc2c1C(Nc1nc2c(Cl)cccc2s1)c1ccc(Cl)cc1Cl (stereo not given) | Dose-dependent effect | – |
| Oc1ccc2ccccc2c1C(Nc1nc2ccccc2s1)c1ccc(Cl)cc1 (stereo not given) | Dose-dependent effect | – |
| Oc1ccc2ccccc2c1C(Nc1nc2ccccc2s1)c1ccc(Br)cc1 (stereo not given) | Dose-dependent effect | – |
| CC(c1ccccc1)C(Nc1nc2ccccc2s1)c1c(O)ccc2ccccc12 (stereo not given) | Dose-dependent effect | – |
| CN(C)c1ccc(C(Nc2nc3ccccc3s2)c2c(O)ccc3ccccc23)cc1 (stereo not given) | Dose-dependent effect | – |
| COc1ccc(C(Nc2nc3ccccc3s2)c2c(O)ccc3ccccc23)c(OC)c1 (stereo not given) | Dose-dependent effect | – |
| Oc1ccc2ccccc2c1C(Nc1nc2c(Cl)cccc2s1)c1cccc(Oc2ccccc2)c1 (stereo not given) | Dose-dependent effect | – |
| Oc1ccc2ccccc2c1C(Nc1nc2ccccc2s1)c1ccc(Cl)c(Cl)c1 (stereo not given) | Dose-dependent effect | – |
| Oc1ccc2ccccc2c1C(Nc1nc2ccccc2s1)c1ccc(F)c(F)c1 (stereo not given) | Dose-dependent effect | – |
| Cc1cccc2sc(NC(c3ccc(Cl)c(Cl)c3)c3c(O)ccc4ccccc34)nc12 (stereo not given) | Dose-dependent effect | – |
| Oc1ccc2ccccc2c1C(Nc1nc2ccc(Cl)cc2s1)c1ccc(Cl)c(Cl)c1 (stereo not given) | Dose-dependent effect | – |
| Oc1ccc2ccccc2c1C(Nc1nc2c(Cl)cccc2s1)c1cccc(Cl)c1 (stereo not given) | Dose-dependent effect | – |
| Oc1ccc2ccccc2c1C(Nc1nc2ccccc2s1)c1cccc(Br)c1 (stereo not given) | Dose-dependent effect | – |

| SMILES | inhibition [1] | other results |
| --- | --- | --- |
| Cc1ccc(C(Nc2nc3c(Cl)cccc3s2)c2c(O)ccc3ccccc23)cc1 (stereo not given) | Dose-dependent effect | – |
| Oc1ccc2ccccc2c1C(Nc1nc2ccccc2s1)c1cc(F)ccc1Br (stereo not given) | Dose-dependent effect | – |
| COC(=O)C1=C(C)NC(C)=C(C(=O)OC)C1c1ccccc1[N+](=O)[O-] | – | inhibition [2]: Active |
| COc1cc(C(Nc2nc3c(Cl)cccc3s2)c2c(O)ccc3ccccc23)cc(OC)c1OC (stereo not given) | Dose-dependent effect | – |
| Oc1ccc2ccccc2c1C(Nc1nc2c(Cl)cccc2s1)c1ccc(F)cc1 (stereo not given) | Dose-dependent effect | – |
| Oc1ccc2ccccc2c1C(Nc1nc2ccccc2s1)c1ccc(C(F)(F)F)cc1 (stereo not given) | Dose-dependent effect | – |
| Oc1ccc2ccccc2c1C(Nc1nc2ccccc2s1)c1ccc(F)cc1 (stereo not given) | Dose-dependent effect | – |
| Cc1ccc(C(Nc2nc3ccc(Cl)cc3s2)c2c(O)ccc3ccccc23)cc1 (stereo not given) | Dose-dependent effect | – |
| Oc1ccc2ccccc2c1C(Nc1nc2ccccc2s1)c1ccc2ccccc2c1 (stereo not given) | Dose-dependent effect | – |
| COc1cc(C(Nc2nc3ccccc3s2)c2c(O)ccc3ccccc23)cc(OC)c1OC (stereo not given) | Dose-dependent effect | – |
| CN(C)c1ccc(C(Nc2nc3c(Cl)cccc3s2)c2c(O)ccc3ccccc23)cc1 (stereo not given) | Dose-dependent effect | – |
| Oc1ccc2ccccc2c1C(Nc1nc2ccccc2s1)c1cccc(Cl)c1 (stereo not given) | Dose-dependent effect | – |
| O=C(/C=C/c1ccc(O)c(O)c1)c1ccc(O)cc1O [BUTEIN] | – | IC50 [3]: 730000 nM |
| N#Cc1ccc(C(Nc2nc3ccccc3s2)c2c(O)ccc3ccccc23)cc1 (stereo not given) | Dose-dependent effect | – |
| CC(C)c1ccc(C(Nc2nc3ccccc3s2)c2c(O)ccc3ccccc23)cc1 (stereo not given) | Dose-dependent effect | – |
| Oc1ccc2ccccc2c1C(Nc1nc2ccc(Cl)cc2s1)c1ccccc1 (stereo not given) | Dose-dependent effect | – |
| COc1ccc(C(Nc2nc3ccccc3s2)c2c(O)ccc3ccccc23)cc1OC (stereo not given) | Dose-dependent effect | – |
| Oc1ccc2ccccc2c1C(Nc1nc2ccccc2s1)c1cccc(Cl)c1Cl (stereo not given) | Dose-dependent effect | – |
| COc1ccc(C(Nc2nc3c(Cl)cccc3s2)c2c(O)ccc3ccccc23)cc1 (stereo not given) | Dose-dependent effect | inhibition [4]: 80.1%; IC50 [3]: 607 nM; IC50 [5]: 50000 nM |
| Oc1ccc2ccccc2c1C(Nc1nc2ccccc2s1)c1cccc(F)c1 (stereo not given) | Dose-dependent effect | – |
| Oc1ccc2ccccc2c1C(Nc1nc2ccccc2s1)c1cccc(Oc2ccccc2)c1 (stereo not given) | Dose-dependent effect | – |
| COc1ccc(C(Nc2nc3ccccc3s2)c2c(O)ccc3ccccc23)cc1 (stereo not given) | Dose-dependent effect | inhibition [4]: 61.8%; IC50 [3]: 837 nM; IC50 [5]: 3000 nM |
